Tests used:
[1] = Displacement of [125I]TZDM from amyloid beta (1 to 40) aggregates after 2 hrs by gamma counting
In short: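 Competition binding against [125I]TZDM as radiolabeled standard, using Aβ1–40 aggregates; run in triplicate, results as mean ± SD.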

[2] = Binding affinity to amyloid beta fibrils
In short: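 Competitive binding to Aβ1–40 aggregates, with [125I]TZDM as the radiolabeled reference ligand displaced by unlabeled test compound. Run in triplicate and reported as mean ± SD.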

Structure (SMILES) | Ki [1] | Ki [2]
COc1ccc(/C=C/C(=O)n2ccc3cc(OC)ccc32)cc1 | 60.8 nM | 
COc1ccc(/C=C/C(=O)n2ccc3cc(C)ccc32)cc1 | 103 nM | 
O=C(/C=C/c1ccccc1)n1ccc2cc(F)ccc21 | 32.7 nM | 
O=C(/C=C/c1ccccc1)n1ccc2cc(Br)ccc21 | 18.9 nM | 
CC(C)Cc1ccc([C@H](C)C(=O)O)cc1 [DEXIBUPROFEN] |  | 44.4 nM
